# Only some compounds are listed: those with a hit (about 2% of all), similar ones and a draw of the others.
# VLA-4 inh = inhibition in a human VLA-4 binding assay; AID 2557; P13612; inhibition, % (about 7 µM as worked out from the volumes in the protocol); VLA-4 expressing cells, ligand binding flow cytometry; actives 0.2% (n = 330,000); in the data active = inhibition above about 50%
# FGF22 binding = shifts melting point of recombinant human FGF22; actives 1.5% (n = 340,000); AID 651658; activity (Tm shift, normalised), % at 9.99 µM; recombinant FGF22 thermal shift, SYPRO orange fluorescence; percent of sucrose octasulfate shift, DMSO zero;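 active = mean Tm shift, scaled 0 neutral to 100 positive control, at about 1.3% or above, every replicate too, limit read from the data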
# DAGLB inh = blocks human DAGLB lipase activity; Q8NCG7; HEK293T DAGLB membrane lysate, EnzChek fluorogenic substrate; inhibition, % at 5.17 µM; actives 0.059% (n = 340,000); AID 504411; in the data active = inhibition above about 34%;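 note: 0% = enzyme with vehicle and 100% = wells lacking enzyme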
# Target sequence (Q8NCG7 whole entry, looked up): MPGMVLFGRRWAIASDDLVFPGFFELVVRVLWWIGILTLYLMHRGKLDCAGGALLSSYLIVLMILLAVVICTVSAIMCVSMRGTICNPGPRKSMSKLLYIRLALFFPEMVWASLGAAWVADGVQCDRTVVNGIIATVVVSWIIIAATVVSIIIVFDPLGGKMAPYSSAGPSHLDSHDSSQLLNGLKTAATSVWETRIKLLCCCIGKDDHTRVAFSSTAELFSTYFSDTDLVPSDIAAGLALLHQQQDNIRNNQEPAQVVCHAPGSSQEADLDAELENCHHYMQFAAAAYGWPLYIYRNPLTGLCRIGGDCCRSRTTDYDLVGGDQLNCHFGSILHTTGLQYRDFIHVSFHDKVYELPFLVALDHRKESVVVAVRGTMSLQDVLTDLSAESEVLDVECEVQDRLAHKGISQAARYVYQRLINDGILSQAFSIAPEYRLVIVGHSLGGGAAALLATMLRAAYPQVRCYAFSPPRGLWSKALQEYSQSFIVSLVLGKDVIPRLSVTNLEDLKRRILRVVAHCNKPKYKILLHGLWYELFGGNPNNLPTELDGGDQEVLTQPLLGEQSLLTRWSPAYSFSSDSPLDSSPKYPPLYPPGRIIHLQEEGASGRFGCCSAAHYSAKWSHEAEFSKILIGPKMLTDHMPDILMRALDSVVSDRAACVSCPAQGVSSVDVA
# Exocytosis inh = blocks lytic granule exocytosis; TALL-104 LAMP-1 surface exposure, flow cytometry; cells stimulated with thapsigargin and PMA; inhibition, % at 10 µM; actives 0.66% (n = 360,000); AID 651702;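 active = inhibition above about 55%, limit read from the data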
# MT1-MMP act inh = MT1-MMP (human) activation inhibition; HT1080 RFP-PRO-GFP cells, GFP/RFP ratio fluorescence, overnight; percent of plate control window, DMSO zero; AID 651647; GFP/RFP ratio change, % at 20 µM; P50281; actives 0.061% (n = 360,000);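 active = GFP/RFP ratio change of at least 30% with cell ATP level not reduced by more than half and red fluorescence within 50% of control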
#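 Read-out: GFP/RFP fluorescence ratio; Test system: RFP-PRO-GFP reporter HT1080 cells; Compound dosing: single-point 20 µM compound, 1% DMSO; Times: overnight compound exposure at 37 °C.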
# ABCB6 inh 2 = human ABCB6 transporter inhibition; Q9NP58; K562-ABCB6 porphyrin accumulation, flow cytometry, 1 h; active compounds read low; fluorescence ratio to DMSO, % at 10 µM; actives 0.19% (n = 360,000);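 active = fluorescence ratio to DMSO below 75%, the collection mean minus 3 SD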;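 note: signal is porphyrin accumulated inside mitochondria; 100% equals median channel fluorescence of DMSO control wells; lower ratio means ABCB6 inhibition with less porphyrin fluorescence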
# * marks the source's active call; other numbers are inactive results; ? = inconclusive; / = no result given.
SMILES,VLA-4 inh,FGF22 binding,DAGLB inh,Exocytosis inh,MT1-MMP act inh,ABCB6 inh 2
COc1ccc(NC(=S)NNC(=O)c2ccc(S(=O)(=O)N3CCOCC3)cc2)cc1,15.3,1.4*,2.3,-1.1,4.3,96.0
CCOC(=O)c1ccc([N+](=O)[O-])c(CS(=O)(=O)c2ccc(Cl)cc2)c1,12.6,-0.1,0.9,6.9,0.7,96.0
Cc1cc(OCC(=O)NCCc2ccc(Cl)cc2)c2c(C)cc(=O)oc2c1,-0.2,43.0*,2.8,-3.0,0.5,96.0
COCCn1c(SCC(=O)Nc2ccc(NC(=O)c3ccco3)c(OC)c2)nc2ccccc2c1=O,-6.6,0.2,6.3,94.1*,3.1,107.0
COc1ccc(-c2ccc(SCC(=O)Nc3cccc(C(C)=O)c3)nn2)cc1OC,-3.6,43.0*,-1.9,-1.7,2.8,88.0
Cc1cc2nnc(SCC(=O)N(C)C3CCS(=O)(=O)C3)n2c2ccccc12 (centres undefined),7.2,43.1*,0.2,0.4,-4.7,93.0
c1ccc(Oc2ncnc3ccccc23)cc1,/,43.1*,-1.0,1.6,-1.4,100.0
C[C@@H]1CCCCO[C@@H](CN(C)C(=O)CCCN(C)C)[C@@H](C)CN([C@H](C)CO)C(=O)c2cc(NC(=O)Nc3ccccc3)ccc2O1,/,0.0,/,/,/,/
COc1cccc(/C=C/C(=O)OCC(=O)NCC2CCCO2)c1 (centres undefined),-0.1,/,-1.4,?,4.7,98.0
O=C(COC(=O)c1cccnc1)Nc1ccc2c(c1)OCO2,15.2,43.3*,-2.5,8.3,5.4,96.0
C[C@H]1CCCCO[C@@H](CN(C)C(=O)NC2CCCCC2)[C@@H](C)CN([C@@H](C)CO)C(=O)c2cc(NC(=O)CCC(F)(F)F)ccc2O1,/,-0.4,/,/,/,/
O=C(CCN1Cc2ccccc2C1)c1ccc2c(c1)OCCO2,5.2,/,-3.7,40.1,0.5,107.0
O=C(NC1CCCC1)C(c1cccs1)N(Cc1ccco1)C(=O)Cn1nnc(-c2cccs2)n1 (centres undefined),10.3,0.0,-4.3,-1.2,-13.9,96.0
C[C@@H]1CCCCO[C@@H](CN(C)CC2CCCCC2)[C@H](C)CN([C@@H](C)CO)C(=O)c2cc(NC(=O)Nc3ccc4c(c3)OCO4)ccc2O1,/,1.4*,/,/,/,/
CCCc1cc(=O)n2[nH]c(C(F)(F)F)nc2n1,7.2,43.0*,-1.6,0.2,1.0,98.0
CNC[C@@H]1OCCCC[C@H](C)Oc2ccc(N)cc2C(=O)N([C@@H](C)CO)C[C@H]1C,/,-0.6,/,/,/,/
COc1cc(/C=C2\SC(=S)N(CCC(=O)Nc3cccc(O)c3)C2=O)cc(OC)c1OC,17.3,-0.2,-4.0,85.2*,10.9,96.0
CC1CCN(c2nc(N3CCCCC3)nc(N3CCCCC3)n2)CC1,5.2,43.1*,-3.5,0.0,0.5,99.0
C[C@@H]1CCCCO[C@H](CN(C)C(=O)C2CCCCC2)[C@H](C)CN([C@@H](C)CO)C(=O)c2cc(NS(=O)(=O)c3ccc(Cl)cc3)ccc2O1,/,-0.1,/,/,/,/
NC(=O)CNc1n[nH]c(=S)[nH]c1=O,2.7,43.0*,-0.3,2.0,-0.5,85.0
COc1ccc(-c2[nH]ncc2CN2CCC(C(=O)N3CCOCC3)CC2)c(F)c1,7.4,-0.1,-1.8,0.6,4.4,95.0
O=C(NC(=S)Nc1ccc(CN2CCCCC2)cc1)c1ccco1,-2.6,43.4*,-0.7,-1.3,3.5,99.0
O=C(C[C@@H]1CC[C@H]2[C@@H](COC[C@H](O)CN2Cc2cc(F)ccc2F)O1)N[C@@H]1CCN(Cc2ccccc2)C1,/,0.0,/,/,/,/
Cc1noc(C)c1NC(=O)Nc1cccc2c1O[C@H](CN(C)Cc1ccc(-c3ccccc3)cc1)[C@@H](C)CN([C@H](C)CO)C2=O,/,-0.2,/,/,/,/
Nc1ccc(C2=Nc3cccc4cccc(c34)N2)cc1,/,43.4*,5.1,-5.2,-5.3,104.0
SMILES,VLA-4 inh,FGF22 binding,DAGLB inh,Exocytosis inh,MT1-MMP act inh,ABCB6 inh 2
O=c1c2c(-c3ccccc3)csc2nc2c3ccccc3c(NCCN3CCOCC3)nn12,/,-0.8,1.4,66.7*,-2.7,92.0
O=C(O)C1C2CCC1C(O)C2 (centres undefined),/,43.3*,-4.1,7.2,-0.9,106.0
CNC(=S)NNC(=O)c1noc(C)c1C(=O)N1CCN(C(c2ccccc2)c2ccccc2)CC1,1.4,43.6*,2.0,-1.0,-1.2,98.0
CCC(C)C(NC(N)=O)C(=O)Nc1ccc(C(=O)OC)cc1 (centres undefined),25.4,43.4*,0.0,8.0,-2.8,101.0
CCOc1ccccc1NS(=O)(=O)c1ccc2[nH]c(=O)[nH]c2c1,9.5,0.1,-1.8,-4.8,-1.5,97.0
COCCNc1nc(NCc2ccc(NC(C)=O)cc2)c2sc(-c3ccccc3)cc2n1,/,0.1,/,44.5,-20.0,95.0
COCC#Cc1cnc2c(c1)C(=O)N([C@H](C)CO)C[C@@H](C)[C@H](CN(C)C(=O)c1ccc(F)cc1)O2,/,0.0,/,/,/,/
CN(C)c1ncc(S(=O)(=O)c2ccccc2)c(N)n1,-2.7,43.6*,-3.0,5.4,2.2,97.0
CN1CCN(C(=O)c2cc(Oc3c(F)c(F)c(F)c(F)c3F)cc(C(=O)N3CCN(C)CC3)c2)CC1,-16.1,43.8*,-0.2,-0.6,-0.9,99.0
Cc1cccc(Nc2nc(N)nc(-c3oc4ccccc4c3C)n2)c1,-6.7,38.8*,0.2,12.2,-5.4,97.0
Cc1ccc2[nH]c(=O)cc(C(=O)OC(C)C)c2c1,3.8,43.4*,-0.1,-1.7,-5.4,100.0
COc1ccc(C(=O)N2C[C@@H]3[C@H](c4ccccc42)[C@H](CO)N3C(=O)c2cccc(F)c2)cc1,/,0.6,/,/,/,/
CO[C@@H]1CN(C)C(=O)c2cc(NC(=O)C3CCOCC3)ccc2OC[C@H](C)N(CC2CC2)C[C@H]1C,/,-0.5,/,/,/,/
N#CCCN/N=C(/Cc1nc2ccccc2[nH]1)c1ccc(Cl)cc1,-10.1,/,/,/,/,/
O=C(Cc1ccccn1)N[C@@H]1CC[C@@H](CC(=O)N2CCCCC2)O[C@H]1CO,/,0.5,/,/,/,/
CCN1C(=O)[C@@H]2[C@@H](c3ccc(-c4ccc(OC)cc4)cc3)N3CCC[C@@]3(C(=O)OC)[C@@H]2C1=O,3.1,43.9*,0.3,10.7,2.6,98.0
CN(C)c1ccc(CNCC2CCCO2)cc1 (centres undefined),9.9,0.0,-1.4,-3.5,2.8,99.0
COCC(=O)Nc1ccc2c(c1)C(=O)N(C)[C@H]1CC[C@@H](CC(=O)NC3CCCC3)O[C@@H]1CO2,/,0.1,/,/,/,/
Cc1noc(C)c1NC(=O)Nc1ccc2c(c1)C(=O)N([C@@H](C)CO)C[C@H](C)[C@H](CN(C)Cc1ccc(C(F)(F)F)cc1)O2,/,-0.1,/,/,/,/
C[C@@H]1CCCCO[C@@H](CN(C)C(=O)NC2CCCCC2)[C@@H](C)CN([C@H](C)CO)C(=O)c2cc(NS(=O)(=O)c3cccs3)ccc2O1,/,0.3,/,/,/,/
Oc1cccc(Nc2c3ccccc3nc3ccccc23)c1,-21.8,-0.5,7.9,27.6,-10.9,101.0
